The record followed here is ChEMBL document CHEMBL2046352, “Discovery of novel 5-(ethyl or hydroxymethyl) analogs of 2'-'up' fluoro (or hydroxyl) pyrimidine nucleosides as a new class of Mycobacterium tuberculosis, Mycobacterium bovis and Mycobacterium avium inhibitors” (Bioorg Med Chem, 2012).

Series [1] relates to Mycobacterium avium. Briefly: Antimycobacterial activity against Mycobacterium avium ATCC 25291 assessed as inhibition of microbial growth at 100 ug/ml incubated for 6 days by MABA method. Format: functional, Mycobacterium avium subsp. avium ATCC 25291. The conditions noted are these: ATCC 25291, 144 h, read-out: GI. The procedure, abridged: (§1)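 Microplate alamar blue assay in 7H9GC medium. Compounds dissolved in DMSO at 10 mg/mL (stock), diluted to 100, 50, 25, 10, 5, 1 and 0.5 ug/mL, each in triplicate. Frozen inoculum added at final 2.5 x 10^5 CFU/mL. Bacteria-alone and medium-alone control wells. Read by colour change and fluorescence. % inhibition = (test − M bkg)/(B − M bkg) x 100, mean of two experiments. MIC50 = lowest concentration giving ≥50% inhibition.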

Series [2] relates to Mycobacterium avium. Briefly: Antimycobacterial activity against Mycobacterium avium ATCC 25291 assessed as inhibition of microbial growth at 50 ug/ml incubated for 6 days by MABA method. Format: functional, Mycobacterium avium subsp. avium ATCC 25291. The conditions noted are these: ATCC 25291, 144 h, read-out: GI. The procedure, abridged: as §1
Series [3] concerns Mycobacterium tuberculosis. Briefly: Antimycobacterial activity against Mycobacterium tuberculosis H37Ra assessed as inhibition of microbial growth at 100 ug/ml incubated for 6 days by MABA method. The note with it: 144 h, read-out: GI. In kind it is functional. The procedure, abridged: as §1
Series [4] deals with Mycobacterium tuberculosis. Briefly: Antimycobacterial activity against Mycobacterium tuberculosis H37Ra assessed as inhibition of microbial growth incubated for 6 days by MABA method. Format: functional. The note with it: 144 h. The procedure, abridged:
as §1

Series [5] in a line: Toxicity against human HuH7 cells after 2 days by XTT assay. In kind it is cell-based, Huh-7. The procedure, abridged: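 Huh-7 hepatoma cells seeded at 2 x 10^4/well, allowed to attach 6–8 h, then exposed to 200, 100, 50, 10 and 1 ug/mL with a DMSO control for two days at 37 °C. Viability by XTT, 4 h at 37 °C, absorbance 450–500 nm.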
Series [6] in a line: Toxicity against human HuH7 cells after 2 days by [3H]thymidine incorporation assay. In kind it is cell-based, Huh-7. The procedure, abridged: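 Huh-7 cells plated at 1 x 10^4/well and exposed in triplicate to 200, 100, 50, 10 and 1 ug/mL with a DMSO control for two days at 37 °C. Pulsed with 0.5 uCi/well [3H]-thymidine for 12–18 h, harvested onto filters, incorporation counted by liquid scintillation.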

Series [7] has as its system Mycobacterium tuberculosis. Briefly: Antimycobacterial activity against Mycobacterium tuberculosis H37Ra assessed as inhibition of microbial growth at 50 ug/ml incubated for 6 days by MABA method. Format: functional. The conditions noted are these: 144 h, read-out: GI. The essentials:
as §1

The subject of series [8] is Mycobacterium avium. Briefly: Antimycobacterial activity against Mycobacterium avium ATCC 25291 assessed as inhibition of microbial growth at 0.5 to 100 ug/ml incubated for 6 days by MABA method. In kind it is functional, Mycobacterium avium subsp. avium ATCC 25291. The essentials:
as §1

The test system of series [9] is Mycobacterium tuberculosis. Briefly: Antimycobacterial activity against Mycobacterium tuberculosis H37Ra assessed as inhibition of microbial growth at 0.5 to 100 ug/ml incubated for 6 days by MABA method. Format: functional. The procedure, abridged:
as §1

Series [10] concerns Mycobacterium tuberculosis. Briefly: Antimycobacterial activity against Mycobacterium tuberculosis H37Ra assessed as inhibition of microbial growth at 10 ug/ml incubated for 6 days by MABA method. Format: functional. The note with it: 144 h, read-out: GI. The essentials:
as §1

In series [11] the test system is Mycobacterium tuberculosis. Briefly: Antimycobacterial activity against Mycobacterium tuberculosis H37Ra assessed as inhibition of microbial growth at 15 to 20 ug/ml incubated for 6 days by MABA method. Format: functional.
The test system of series [12] is Mycobacterium tuberculosis. Briefly: Antimycobacterial activity against Mycobacterium tuberculosis H37Ra assessed as inhibition of microbial growth at 5 ug/ml incubated for 6 days by MABA method. Format: functional. The note with it: 144 h, read-out: GI. The procedure, abridged: as §1
Series [13] has as its system Mycobacterium avium. Briefly: Antimycobacterial activity against Mycobacterium avium ATCC 25291 assessed as inhibition of microbial growth incubated for 6 days by MABA method. Format: functional, Mycobacterium avium subsp. avium ATCC 25291. The conditions noted are these: ATCC 25291, 144 h. The procedure, abridged:
as §1

The test system of series [14] is Mycobacterium tuberculosis. Briefly: Antimycobacterial activity against Mycobacterium tuberculosis H37Rv assessed as inhibition of microbial growth by radiometric-BACTEC assay. In kind it is functional.
In series [15] the test system is Mycobacterium avium. Briefly: Antimycobacterial activity against Mycobacterium avium ATCC 25291 assessed as inhibition of microbial growth at 10 ug/ml incubated for 6 days by MABA method. Format: functional, Mycobacterium avium subsp. avium ATCC 25291. The note with it: ATCC 25291, 144 h, read-out: GI. The essentials: as §1
Series [16] deals with Mycobacterium tuberculosis. Briefly: Antimycobacterial activity against Mycobacterium tuberculosis H37Ra assessed as inhibition of microbial growth at 0.5 ug/ml incubated for 6 days by MABA method. In kind it is functional. The conditions noted are these: 144 h, read-out: GI. The procedure, abridged: as §1
For series [17], the system named is Mycobacterium tuberculosis. Briefly: Potency index, ratio of MIC50 for cycloserine to MIC50 for compound against Mycobacterium tuberculosis H37Ra incubated for 6 days by MABA method. In kind it is functional.
The test system of series [18] is Mycobacterium tuberculosis. Briefly: Antimycobacterial activity against Mycobacterium tuberculosis H37Ra assessed as inhibition of microbial growth at 0.1 ug/ml incubated for 6 days by MABA method. Format: functional. The note with it: 144 h, read-out: GI.
The test system of series [19] is Mycobacterium tuberculosis. Briefly: Antimycobacterial activity against Mycobacterium tuberculosis H37Rv assessed as inhibition of microbial growth at 1 ug/ml by radiometric-BACTEC assay. Format: functional. The conditions noted are these: read-out: GI.
The subject of series [20] is Mycobacterium avium. Briefly: Antimycobacterial activity against Mycobacterium avium ATCC 25291 assessed as inhibition of microbial growth at 2 ug/ml incubated for 6 days by MABA method. The conditions noted are these: ATCC 25291, 144 h, read-out: GI. Format: functional, Mycobacterium avium subsp. avium ATCC 25291.
The test system of series [21] is Mycobacterium tuberculosis. Briefly: Antimycobacterial activity against Mycobacterium tuberculosis H37Rv assessed as inhibition of microbial growth at 2 ug/ml by radiometric-BACTEC assay. Format: functional, organism-based.

Calls of active or inactive are those of the source. No cut-off for these calls is given here.

Consider `CCc1cn([C@@H]2O[C@H](CO)[C@@H](O)[C@@H]2F)c(=O)[nH]c1=S`, for which the inhibition of growth at 100 µg/mL is 35% in the series on Mycobacterium avium [1] and 60% in series [3]. Moreover, the inhibition of growth at 50 µg/mL with Mycobacterium avium [2] was 25%; in series [7], 50%. For the same compound, the MIC50 in series [4] came out at 50 µg/mL. Also, the cytotoxic concentration (CC50) at 48 h in series [5] and in series [6] was over 100 µg/mL in each case.
As to `CCc1cn([C@@H]2O[C@H](CO)C[C@@H]2F)c(=O)[nH]c1=O`, the inhibition of growth at 100 µg/mL (with Mycobacterium avium [1]; in [3]) was 25% each time. Moreover, the CC50 at 48 h in [5] and in series [6] was over 100 µg/mL throughout.
`CCc1cn([C@@H]2O[C@H](CO)[C@@H](O)[C@@H]2F)c(=O)nc1N`: the “growth inhibition (GI)” value with Mycobacterium avium [8] stood at 0%. Also, the inhibition of growth at 100 µg/mL in series [3] was 50%. The MIC50 in [4] came to 100 µg/mL. Further, the CC50 at 48 h in series [5] and in series [6] was over 100 µg/mL throughout.
With `O=c1[nH]c(=O)n([C@@H]2O[C@H](CO)[C@@H](O)[C@@H]2O)cc1CO`, the “growth inhibition (GI)” value (with Mycobacterium avium [8]; in [9]) was 0% in each case. The CC50 at 48 h in series [5] and in series [6] was over 100 µg/mL each time.
On to `N[C@@H]1CONC1=O` [CYCLOSERINE], for which the inhibition of growth at 10 µg/mL in series [10] came out at 60%. For the same compound, the inhibition of growth at 100 µg/mL in [3] is 100%. Also, in series [4], the MIC50 came out at 5 µg/mL. The “growth inhibition (GI)” value in [11] amounted to 80%. Moreover, the inhibition of growth at 5 µg/mL in series [12] stood at 50%. For the same compound, the inhibition of growth at 50 µg/mL in series [7] was 100%.
With `CCc1cn([C@@H]2O[C@H](CO)[C@@H](N=[N+]=[N-])[C@@H]2F)c(=O)[nH]c1=O`, the “growth inhibition (GI)” value (in the series on Mycobacterium avium [8]; in series [9]) was 0% each time. For the same compound, the CC50 at 48 h in series [5] and in series [6] was over 100 µg/mL each time.
As for `CCc1cn([C@H]2O[C@@H](CO)[C@H](O)[C@H]2F)c(=O)[nH]c1=O` (single isomer, unassigned), the “growth inhibition (GI)” value (in the series on Mycobacterium avium [8]; in [9]) was 0% each time. In addition, the CC50 at 48 h in series [5] and in series [6] was over 100 µg/mL each time.
On to `CCc1cn([C@@H]2O[C@H](CO)[C@@H](Br)[C@@H]2F)c(=O)[nH]c1=O`, for which the “growth inhibition (GI)” value with Mycobacterium avium [8] was determined as 0%. Further, the inhibition of growth at 10 µg/mL in series [10] was 56%. The inhibition of growth at 100 µg/mL in [3] turned out to be 78%. The MIC50 in series [4] was found to be 5 µg/mL. Further, the CC50 at 48 h in [5] and in series [6] was over 100 µg/mL each time. Further, the inhibition of growth at 5 µg/mL in series [12] was found to be 50%. The inhibition of growth at 50 µg/mL in [7] stood at 65%.
Take `O=c1[nH]c(=S)c(CO)cn1[C@@H]1O[C@H](CO)[C@@H](O)[C@@H]1O`: the inhibition of growth at 100 µg/mL in the series on Mycobacterium avium [1] worked out at 73%; in [3], 100%. Besides, the values for the inhibition of growth at 50 µg/mL (with Mycobacterium avium [2]; in [7]) were 58% and 100%, respectively. Further, the MIC50 was found to be 10 µg/mL with Mycobacterium avium [13], 0.5 µg/mL in [4] and 1 µg/mL in [14]. The inhibition of growth at 10 µg/mL is 90% in [10] and 50% in the series on Mycobacterium avium [15]. For the same compound, the CC50 at 48 h in [5] and in series [6] was over 100 µg/mL throughout. The inhibition of growth at 5 µg/mL in series [12] was 70%. Besides, the inhibition of growth at 0.5 µg/mL in series [16] amounted to 50%. The Ratio in [17] came to 10.
Take `CCc1cn2c(nc1=O)O[C@@H]1[C@H](F)[C@H]2O[C@@H]1CO`: the inhibition of growth at 100 µg/mL in the series with Mycobacterium avium [1] came out at 50%; in series [3], 25%. For the same compound, the inhibition of growth at 50 µg/mL (with Mycobacterium avium [2]; in series [7]) was 25% throughout. Also, the CC50 at 48 h in series [5] and in [6] was over 100 µg/mL in each case.
As for `CCc1cn([C@@H]2O[C@H](COC(C)=O)[C@@H](OC(C)=O)[C@@H]2F)c(=O)[nH]c1=O`, the inhibition of growth at 100 µg/mL with Mycobacterium avium [1] amounted to 35%; in [3], 68%. In addition, the CC50 at 48 h in [5] and in series [6] was over 100 µg/mL in each case. Moreover, the inhibition of growth at 50 µg/mL in series [7] came out at 55%.
Regarding `NNC(=O)c1ccncc1` [ISONIAZID], in series [18], the inhibition of growth at 0.1 µg/mL worked out at 10%. Besides, the inhibition of growth at 1 µg/mL in series [19] was determined as 100%.
In the case of `CO[C@H]1/C=C/O[C@@]2(C)Oc3c(C)c(O)c4c(O)c(c(/C=N/N5CCN(C)CC5)c(O)c4c3C2=O)NC(=O)/C(C)=C\C=C\[C@H](C)[C@H](O)[C@@H](C)[C@@H](O)[C@@H](C)[C@H](OC(C)=O)[C@@H]1C` [RIFAMPIN], the inhibition of growth at 2 µg/mL with Mycobacterium avium [20] worked out at 90%. Also, the “growth inhibition (GI)” value in series [21] is “inactive”. Besides, the inhibition of growth at 0.5 µg/mL in series [16] turned out to be 100%.
For `CC[C@H]1OC(=O)[C@H](C)[C@@H](O[C@H]2C[C@@](C)(OC)[C@@H](O)[C@H](C)O2)[C@H](C)[C@@H](O[C@@H]2O[C@H](C)C[C@H](N(C)C)[C@H]2O)[C@](C)(OC)C[C@@H](C)C(=O)[C@H](C)[C@@H](O)[C@]1(C)O` [CLARITHROMYCIN], in the series with Mycobacterium avium [20], the inhibition of growth at 2 µg/mL stood at 100%.
Consider `COCc1cn([C@@H]2O[C@H](CO)[C@@H](O)[C@@H]2O)c(=O)nc1N`, for which the inhibition of growth at 100 µg/mL worked out at 20% in the series with Mycobacterium avium [1] and 80% in series [3]. The inhibition of growth at 10 µg/mL in series [10] was determined as 50%. For the same compound, the CC50 at 48 h in series [5] and in series [6] was over 100 µg/mL each time. The inhibition of growth at 50 µg/mL in [7] amounted to 60%.
